Data on 1 compound can be found in ChEMBL document CHEMBL1926556, “Synthesis and biological activities of 2-[(heteroaryl)methyl]imidazolines” (Bioorg Med Chem, 2012).

Series [1] deals with Rattus norvegicus. Briefly: Anxiolytic activity in Sprague-Dawley rat assessed as loss of righting reflex at 100 ug/kg, ip measured after 30 mins. The series is classed as functional, organism-based. In short, it runs like this: (§1)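 Male Sprague–Dawley rats (250–270 g) were handled by the experimenter one day before testing. Compound was dissolved in sterile saline and given i.p. If no loss of righting reflex occurred after 5 min, the dose was repeated, up to 2000 µg/kg cumulative. Animals were watched for righting reflex, locomotion, motor coordination and behaviour. Righting reflex was scored at 30 min.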

Series [2] relates to Rattus norvegicus. Briefly: Antihypertensive activity in Wistar rat assessed as inhibition of methoxamine-induced change in heart rate at 0.1 mg/kg, iv co-administered with 10 ug/kg/min methoxamine challenge. The format is functional, organism-based. Set-up: dose 0.1 mg/kg. In short, it runs like this: (§2)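 Male Wistar rats (200–290 g) anaesthetized with i.p. thiopental 70 mg/kg, maintained by thiopental infusion, 36–37 °C. Carotid catheter for BP/HR, jugular line for infusion. Methoxamine i.v. infusion 10 or 20 µg/kg/min began 10 min before 0.1 mg/kg i.v. bolus. Readout is ΔMAP or ΔHR from time 0. Five to seven rats per group; repeated-measures ANOVA.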

For series [3], the system named is Rattus norvegicus. The experiment in a line: Antihypertensive activity in Wistar rat assessed as inhibition of methoxamine-induced change in heart rate at 0.1 mg/kg, iv administered 10 mins after methoxamine challenge. The format is functional. In short, it runs like this: as §2
Series [4] concerns Rattus norvegicus. The experiment in a line: Toxicity in Sprague-Dawley rat assessed as calm behavior at 10 to 2000 ug/kg, ip measured after 30 mins. The format is organism-based. The note with it: in vivo, 0.5 h.
Series [5] has as its system Rattus norvegicus. The experiment in a line: Toxicity in Sprague-Dawley rat assessed as resistance to handling at 10 to 2000 ug/kg, ip measured after 30 mins. The series is classed as organism-based. Particulars: in vivo, 0.5 h. In short, it runs like this:
as §1

For series [6], the system named is Rattus norvegicus. The experiment in a line: Anxiolytic activity in Sprague-Dawley rat assessed as loss of righting reflex at 500 ug/kg, ip measured after 30 mins. The format is functional, organism-based. The procedure, abridged: as §1
For series [7], the system named is Rattus norvegicus. Briefly: Toxicity in Sprague-Dawley rat assessed as exploratory behavior at 10 to 2000 ug/kg, ip measured after 30 mins. The format is organism-based. The note with it: in vivo, 0.5 h.
Series [8] deals with Rattus norvegicus. The experiment in a line: Toxicity in Sprague-Dawley rat assessed as increase in body temperature at 10 to 2000 ug/kg, ip measured after 30 mins. The format is organism-based. Particulars: in vivo, 0.5 h.
The test system of series [9] is Rattus norvegicus. Briefly: Antihypertensive activity in Wistar rat assessed as inhibition of methoxamine-induced change in blood pressure at 0.1 mg/kg, iv administered 10 mins after 20 ug/kg/min methoxamine challenge. Set-up: dose 0.1 mg/kg. The format is functional, organism-based. The procedure, abridged: as §2
In series [10] the test system is Rattus norvegicus. The experiment in a line: Toxicity in Sprague-Dawley rat assessed as subdued state at 10 to 2000 ug/kg, ip measured after 30 mins. The series is classed as organism-based. Particulars: in vivo, 0.5 h. The procedure, abridged:
as §1

For series [11], the system named is Rattus norvegicus. The experiment in a line: Anxiolytic activity in Sprague-Dawley rat assessed as loss of righting reflex at 2000 ug/kg, ip measured after 30 mins. The format is functional, organism-based. In short, it runs like this:
as §1

For series [12], the system named is Rattus norvegicus. Briefly: Toxicity in Sprague-Dawley rat assessed as reduced motor co-ordination at 10 to 2000 ug/kg, ip measured within 5 to 8 mins. Particulars: in vivo. The format is organism-based. The procedure, abridged:
as §1

Series [13] concerns Rattus norvegicus. Briefly: Toxicity in Sprague-Dawley rat assessed as still state at 10 to 2000 ug/kg, ip measured after 30 mins. The series is classed as organism-based. Particulars: in vivo, 0.5 h. The procedure, abridged:
as §1

Series [14] concerns Rattus norvegicus. The experiment in a line: Antihypertensive activity in Wistar rat assessed as inhibition of methoxamine-induced change in blood pressure at 0.1 mg/kg, iv administered 10 mins after 10 ug/kg/min methoxamine challenge. The format is functional, organism-based. Details: dose 0.1 mg/kg. In short, it runs like this: as §2
Series [15] deals with Rattus norvegicus. The experiment in a line: Anxiolytic activity in Sprague-Dawley rat assessed as loss of righting reflex at 1000 ug/kg, ip measured after 30 mins. The format is functional, organism-based. In short, it runs like this:
as §1

Series [16] concerns Rattus norvegicus. The experiment in a line: Antihypertensive activity in Wistar rat assessed as inhibition of methoxamine-induced change in heart rate at 0.1 mg/kg, iv administered 10 mins after 20 ug/kg/min methoxamine challenge. The format is functional, organism-based. Details: dose 0.1 mg/kg. The procedure, abridged:
as §2

The source made the active and inactive calls. No cut-off for these calls is given here.

With `Cl.Clc1cccc2cnn(CC3=NCCN3)c12`, the result in [1], in [6], in series [9], in [14] and in series [16] was inactive. Further, the outcome in series [2], in series [11] and in series [15] was Active. Also, the Activity in [3] is reported as -131.8 bpm; in series [4], “Non-toxic”; in series [5], “Non-toxic”; in series [7] it was “Non-toxic”; in series [8], “Toxic”; in series [10], “Non-toxic”. Also, the Activity entry in series [12] was “Toxic”; in [13], “Non-toxic”.
